Laboratory results as given in ChEMBL document CHEMBL4330070, “Design and synthesis of novel pyrimidine derivatives as potent antitubercular agents” (Eur J Med Chem, 2019).
Activity calls are given as the source filed them. The rule behind the calls is not given here.

Experiments:
[1] = system: Mycobacterium tuberculosis; test: Antimicrobial activity against autoluminescent Mycobacterium tuberculosis H37Ra assessed as test compound concentration causing ratio of drug treated RLU/untreated RLU less than 10% measured every day up to 6 days by luminometric method; format: functional; conditions: 144 h
Summary of the method: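 Autoluminescent marker-free H37Ra (UAIRa) grown in 7H9 with OADC and 0.05% Tween 80 until RLU exceeded 5 million/mL, then diluted to 10,000-50,000 RLU/mL in 7H9 without Tween 80. Compounds tested as 2-fold dilutions from 100 to 0.625 µg/mL, with DMSO 2% and rifampicin 1 µg/mL controls. RLU read daily to day 6. MIC is the lowest concentration giving RLU drug/DMSO below 10%.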

[2] = system: Mycobacterium tuberculosis; test: Synergistic antimicrobial activity against autoluminescent Mycobacterium tuberculosis H37Ra assessed as test compound concentration causing ratio of drug treated RLU/untreated RLU less than 10% by measuring FICI at 0.0625 to 2 times MIC after 7 days in presence of sulfamethoxazole by luminometric method; format: functional
Summary of the method: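 Exponential-phase UAIRa in 7H9 without Tween 80 at 10,000-50,000 RLU/mL. Compound at 2-fold dilutions from 2×MIC to MIC/16, each combined with sulfamethoxazole at 16, 8, 4 or 2 µg/mL, with a 2% DMSO control. RLU read after 7 days at 37 °C. MIC taken as RLU drug/DMSO below 10%. FICI is the sum of MIC in combination over MIC alone for each drug.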

[3] = system: Mycobacterium tuberculosis; test: Antimicrobial activity against autoluminescent Mycobacterium tuberculosis H37Ra infected in BALB/c mouse assessed as reduction in bacterial burden in lung at 200 mg/kg administered daily via gavage for 5 days and measured on day 6 by luminometric method; format: functional, organism-based
Summary of the method: (§1)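 Mice grouped by similar RLU, four per group. Dosed by gavage daily from day 0 to day 5 in 0.5% CMC-Na, with vehicle, RIF 10 mg/kg and PZA 150 mg/kg controls. Lung or spleen burden read as log10 RLU, mean ± SD.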

[4] = system: Mycobacterium tuberculosis; test: Antimicrobial activity against autoluminescent Mycobacterium tuberculosis H37Ra infected in BALB/c mouse assessed as reduction in bacterial burden in spleen at 200 mg/kg administered daily via gavage for 5 days and measured on day 6 by luminometric method; format: functional, organism-based; summary of the method: as §1
[5] = Toxicity in Balb/c mouse infected with Mycobacterium tuberculosis H37Ra assessed as mouse death at 200 mg/kg administered daily via gavage for 5 days; format: organism-based; conditions: in vivo, po, 120 h
Summary of the method: (§2)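 Female BALB/c mice aged 4-5 weeks infected by tail vein with autoluminescent H37Ra, four per group. Gavage daily from day 0 to day 5 in 0.5% CMC-Na vehicle. Deaths recorded over the 6-day treatment period and reported as percent survival.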

[6] = Toxicity in Balb/c mouse infected with Mycobacterium tuberculosis H37Ra assessed as mouse death at 300 mg/kg administered daily via gavage for 5 days; format: organism-based; conditions: in vivo, po, 120 h; summary of the method: as §2
[7] = system: Mycobacterium tuberculosis; test: Antimicrobial activity against autoluminescent Mycobacterium tuberculosis H37Ra infected in BALB/c mouse assessed as reduction in bacterial burden in lung at 100 to 300 mg/kg administered daily via gavage for 5 days and measured on day 6 by luminometric method; format: functional; summary of the method: as §1
[8] = system: Mycobacterium tuberculosis; test: Antimicrobial activity against autoluminescent Mycobacterium tuberculosis H37Ra infected in BALB/c mouse assessed as reduction in bacterial burden in spleen at 100 to 300 mg/kg administered daily via gavage for 5 days and measured on day 6 by luminometric method; format: functional; summary of the method: as §1
[9] = Toxicity in Balb/c mouse infected with Mycobacterium tuberculosis H37Ra assessed as mouse death at 100 mg/kg administered daily via gavage for 5 days; format: organism-based; conditions: in vivo, po, 120 h; summary of the method: as §2
[10] = system: Mycobacterium tuberculosis; test: Antimicrobial activity against autoluminescent Mycobacterium tuberculosis H37Ra infected in BALB/c mouse assessed as reduction in bacterial burden in lung at 300 mg/kg administered daily via gavage for 5 days and measured on day 6 by luminometric method; format: functional; summary of the method: as §1
[11] = system: Mycobacterium tuberculosis; test: Antimicrobial activity against autoluminescent Mycobacterium tuberculosis H37Ra infected in BALB/c mouse assessed as reduction in bacterial burden in spleen at 300 mg/kg administered daily via gavage for 5 days and measured on day 6 by luminometric method; format: functional, organism-based; summary of the method: as §1

| Compound | MIC [1] [µM] | other results |
| --- | --- | --- |
| Cc1cc(Nc2ncc(Cl)c(NCCc3cccs3)n2)c(OC(C)C)cc1C1CCNCC1 | 10 |  |
| Cc1cc(Nc2ncc(Cl)c(NC(C)(C)Cc3ccc4ccccc4c3)n2)c(OC(C)C)cc1C1CCNCC1 | 18 |  |
| Cc1cc(Nc2ncc(Cl)c(NCCc3ccccc3)n2)c(OC(C)C)cc1C1CCNCC1 | 5 | fractional inhibitory concentration index (FICI) [2]: 0.74; Activity [3]: Active; Activity [4]: Active; Activity [5]: Non-Toxic; Activity [6]: Non-Toxic |
| Cc1cc(Nc2ncc(Cl)c(NC34CC5CC(CC(C5)C3)C4)n2)c(OC(C)C)cc1C1CCNCC1 | 20 |  |
| CC(C)S(=O)(=O)c1ccccc1Nc1nc(Nc2ccc(C(N)=O)cc2)ncc1Cl | > 200 |  |
| CC(C)S(=O)(=O)c1ccccc1Nc1nc(Nc2ccc(C#N)c(F)c2)ncc1Cl | > 200 |  |
| Cc1cc(Nc2ncc(Cl)c(Nc3ccc4ccccc4c3)n2)c(OC(C)C)cc1C1CCNCC1 | 10 |  |
| Cc1cc(Nc2ncc(Cl)c(NCc3ccccc3)n2)c(OC(C)C)cc1C1CCNCC1 | 10 |  |
| Cc1cc(Nc2ncc(Cl)c(Nc3ccccc3S(=O)(=O)C(C)C)n2)c(OC(C)C)cc1N1CCOCC1 | > 150 |  |
| COc1ccc(Nc2ncc(Cl)c(Nc3ccccc3S(=O)(=O)C(C)C)n2)cc1 | > 200 |  |
| Cc1cc(Nc2ncc(Cl)c(Nc3cccc4ccccc34)n2)c(OC(C)C)cc1C1CCNCC1 | 5 | fractional inhibitory concentration index (FICI) [2]: 0.74; Activity [7]: 2 log10RLU; Activity [8]: 0.5 log10RLU; Activity [9]: Non-Toxic; Activity [6]: Non-Toxic |
| Cc1cc(Nc2ncc(Cl)c(Nc3ccccc3S(=O)(=O)C(C)C)n2)c(OC(C)C)cc1N1CCNCC1 | 9 |  |
| Cc1cc(Nc2ncc(Cl)c(N3CCCc4ccccc43)n2)c(OC(C)C)cc1C1CCNCC1 | 20 |  |
| CC(C)S(=O)(=O)c1ccccc1Nc1nc(Nc2ccccc2O)ncc1Cl | > 200 |  |
| Cc1cc(Nc2ncc(Cl)c(Nc3cccc(-c4ccccc4)c3)n2)c(OC(C)C)cc1C1CCNCC1 | 19 |  |
| Cc1cc(Nc2ncc(Cl)c(Nc3ccc(O)cc3)n2)c(OC(C)C)cc1C1CCNCC1 | 10 |  |
| CC(C)S(=O)(=O)c1ccccc1Nc1nc(NCCc2ccc(Br)cc2)ncc1Cl | > 150 |  |

| Compound | MIC [1] [µM] | other results |
| --- | --- | --- |
| Cc1cc(Cc2ncc(Cl)c(NCCc3ccc(O)cc3)n2)c(OC(C)C)cc1C1CCNCC1 | 10 |  |
| CC(C)S(=O)(=O)c1ccccc1Nc1nc(Nc2ccccc2OCCCN2CCOCC2)ncc1Cl | > 150 |  |
| Cc1cc(Nc2ncc(Cl)c(Nc3ccccc3O)n2)c(OC(C)C)cc1C1CCNCC1 | ≤ 10 |  |
| Cc1cc(Nc2ncc(Cl)c(N[C@H](C)c3ccccc3)n2)c(OC(C)C)cc1C1CCNCC1 | 10 |  |
| Cc1cc(Nc2ncc(Cl)c(Nc3ccc(C(N)=O)cc3)n2)c(OC(C)C)cc1C1CCNCC1 | 20 |  |
| Cc1cc(NS(=O)(=O)c2ccc(N)cc2)no1 [SULFAMETHOXAZOLE] | 67 |  |
| COc1ccc(CCNc2nc(Nc3cc(C)c(C4CCNCC4)cc3OC(C)C)ncc2Cl)cc1 | 5 | fractional inhibitory concentration index (FICI) [2]: 1.24; Activity [3]: inactive; Activity [4]: inactive; Activity [5]: Toxic |
| Cc1cc(Nc2ncc(Cl)c(Nc3ccccc3S(=O)(=O)C(C)C)n2)c(OC(C)C)cc1C1CCNCC1 [CERITINIB] | 9 | fractional inhibitory concentration index (FICI) [2]: 0.74; Activity [6]: Toxic; Activity [10]: 1 log10RLU; Activity [11]: inactive |
| Cc1cc(Nc2ncc(Cl)c(Nc3ccccc3S(=O)(=O)C(C)C)n2)c(OC(C)C)cc1N1CCN(C)CC1 | 18 |  |
| CC(C)S(=O)(=O)c1ccccc1Nc1nc(Nc2ccc(Cl)cc2)ncc1Cl | > 200 |  |
| Cc1cc(Nc2ncc(Cl)c(NCCc3ccc(F)cc3)n2)c(OC(C)C)cc1C1CCNCC1 | 10 |  |
| CC(C)S(=O)(=O)c1ccccc1Nc1nc(Nc2ccccc2C#N)ncc1Cl | > 200 |  |
| Cc1cc(Nc2ncc(Cl)c(Nc3cc(C(F)(F)F)cc(C(F)(F)F)c3)n2)c(OC(C)C)cc1C1CCNCC1 | 17 |  |
| COc1ccc(Nc2nc(Nc3cc(C)c(C4CCNCC4)cc3OC(C)C)ncc2Cl)cc1Br | 9 |  |
| Cc1cc(Nc2ncc(Cl)c(NC3CCCCC3)n2)c(OC(C)C)cc1C1CCNCC1 | 11 |  |
| COc1ccc(-c2cc(Nc3nc(Nc4cc(C)c(C5CCNCC5)cc4OC(C)C)ncc3Cl)ccc2OC)cc1 | 17 |  |
